A selection: hits, their analogues and other compounds. The true share with any hit is near 4.3%.
Yeast lifespan up = yeast lifespan extension; actives 0.68% (n = 130,000); S. cerevisiae growth with nicotinamide, OD615; deaD strain in restrictive glucose medium; inhibition of the nicotinamide effect, % at 10 µM;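 active = inhibition above a set limit, placed 3 SD over the median of all compounds, cut at about 26% in these data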;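 also: 0% = nicotinamide-treated wells and 100% = cells grown without nicotinamide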
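assay system = DeaD-strain S. cerevisiae | measured by = absorbance at 615 nm | probe or stimulus = nicotinamide 1.5 mM | buffer or medium = CSMM-D glucose medium, restrictive | times = 48 h at 30 °C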
RAM network inh = inhibitors of the yeast RAM network; AID 868; actives 1.8% (n = 190,000); S. cerevisiae dse1pr::URA3 reporter, 5-FOA growth OD615, 2 d; analog-sensitive cbk1-as2 kinase mutant strain; inhibition, % at 50 µM;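 active = inhibition above a set limit, 3 SD over mean compound inhibition, cut at about 8.4% in these data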;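 also: 0% = DMSO-only wells with no growth and 100% = 10 µM 1-NA-PP1 full growth; inhibition rescues growth on 5-FOA so higher OD means more RAM inhibition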
WT yeast gro inh = growth inhibition of WT yeast, mitochondrial fusion screen; mitochondrial fusion phenotypic screen, WT strain; inhibition, % at 10 µM; actives 2.1% (n = 190,000); in the data active = inhibition above about 58%; tested in S. cerevisiae
Yeast growth inh = chemicals that inhibit yeast BB579 growth in restrictive medium (lifespan-shortening candidates); S. cerevisiae BB579 growth, OD615, 48 h; actives 0.51% (n = 140,000); inhibition, % at 10 µM;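 active = inhibition above a set limit, 3 SD over the mean compound inhibition, cut at about 44% in these data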
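System: Saccharomyces cerevisiae DeaD strain BB579, replicative lifespan model yeast | Buffer or medium: Restrictive glucose-based CSMM-D medium | Times: 4 h preincubation and 48 h exposure at 30 °C | Detection: OD615 turbidity measurement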
* marks the source's active call; other numbers are inactive results; / = not tested or not shown.

SMILES	Yeast lifespan up	RAM network inh	WT yeast gro inh	Yeast growth inh
O=C1c2ccccc2C(Nc2ccccc2)N1c1ccc(Cl)cn1 (centres undefined)	-3.2	3.1	0.5	6.2
Clc1ccc(CSc2cc3c(nn2)-c2ccccc2CC3)cc1Cl	-4.6	10.5*	37.1	-33.5
O=C(COC(=O)C12CC3CC(CC(O)(C3)C1)C2)Nc1ccccc1OC(F)F	-10.6	-0.9	58.4*	-40.3
COc1ccc(C2N(c3ccc(Cl)cc3)N=C(C(C)=O)N(C)N2C(C)=O)cc1 (centres undefined)	/	2.3	66.9*	/
O=C(CN1C(=O)c2ccccc2S1(=O)=O)NC(Nc1ccccc1F)C(Cl)(Cl)Cl (centres undefined)	/	2.2	9.4	/
Cc1cccc(C(=O)NC(=S)Nc2ccc(N3CCOCC3)cc2)c1	-7.1	-0.1	9.6	-45.9
CN=C(C)c1c(O)c2ccccc2oc1=O	1.8	-0.7	-10.8	-7.1
COc1ccc(OC)c(NC(=S)NCCSc2ccc(C)cc2)c1	-5.9	3.0	66.7*	-5.7
CC(C)(C)C(=O)NCCc1nc2ccccc2n1CC(=O)c1ccc(Cl)cc1	2.5	1.1	-1.4	27.8
O=C(C[n+]1ccccc1)Nc1ccc(Oc2ccccc2)cc1	/	-0.4	6.9	/
COc1cc(/C=N/NC(=O)c2ccncc2)ccc1OC(=O)c1ccccc1Cl	/	1.1	6.7	/
N#Cc1cccc(NC(=O)Cn2c3[n+](c4ccc(C(F)(F)F)cc42)CCCCC3)c1	-1.5	-0.1	-5.1	-14.3
CCC(C)NC(=O)CC(c1ccccc1)c1cc(C)ccc1O (centres undefined)	/	-1.0	3.5	/
O=C(Nc1ccccc1)Nc1cccc(C(F)(F)F)c1	/	1.6	38.2	/
CC(=O)NC/C(C)=N\Nc1ccc([N+](=O)[O-])cc1	/	-0.5	77.9*	/
Cc1ccc(NC(=O)c2cc(N3C(=O)CCC3=O)ccc2N2CCOCC2)cc1	/	2.5	-0.4	/
Cc1ccc(Oc2nc(CN3CCOCC3)nc3sc4c(c23)CCC(C)C4)cc1C (centres undefined)	-8.2	0.8	65.4*	80.8*
CCCCS(=O)(=O)/C=C\C1C2C=CC(C2)C1S(=O)(=O)CCCC (centres undefined)	-5.6	0.5	-4.8	-35.0
CC(C)(C)C(=O)COC(=O)C1CC(=O)N(c2ccccc2)C1 (centres undefined)	/	0.9	8.3	/
CCOc1ccc(NC(=S)NN(C)C(=S)Nc2ccc(OCC)cc2)cc1	-1.1	4.4	65.4*	-62.2
O=C(Oc1ccc(Cl)c2cccnc12)c1cccc([N+](=O)[O-])c1	-0.8	0.9	13.2	-2.1
c1cn2cc(-c3ccc4c(c3)OCO4)nc2s1	-13.2	1.3	78.9*	39.9
COc1ccccc1-n1c(SCC(=O)c2ccc(O)cc2O)nc2cc([N+](=O)[O-])ccc21	2.9	6.0	77.4*	-18.9
COc1ccccc1-c1cc(C(F)(F)F)nc(NCc2cccs2)n1	-1.3	10.0*	64.8*	-43.0
Cc1cccc(-c2nnc3sc(-c4ccccc4C)nn23)c1	-8.1	0.2	68.5*	43.9*
SMILES	Yeast lifespan up	RAM network inh	WT yeast gro inh	Yeast growth inh
COc1cccc(Oc2cn[nH]c2-c2ccc(OC)cc2O)c1	-21.8	-2.1	26.5	-21.1
CCC(C)NC(=S)N1CCN(C(c2ccccc2)c2ccccc2)CC1 (centres undefined)	1.1	-0.7	69.2*	-6.8
C=CCN(CC=C)S(=O)(=O)c1ccc(NC(=S)NC(=O)/C=C/c2ccccc2)cc1	-7.7	10.0*	7.1	-17.3
COc1cc(/C=C2/SC(=S)NC2=O)ccc1OS(=O)(=O)c1ccc(C)cc1	0.3	6.4	73.4*	-35.3
CC1CCC2(CC1)NC(=S)N(c1ccccc1)N2 (centres undefined)	-14.1	1.2	19.0	69.2*
O=C(/C=C/c1cccc([N+](=O)[O-])c1)NCc1ccc2c(c1)OCO2	-1.6	0.1	15.2	-22.7
CN1CCN(c2ccc(NC(=O)c3ccc(C#N)cc3F)cc2Cl)CC1	/	-0.4	4.3	/
O=C(/C=C/c1cn(-c2ccccc2)nc1-c1ccccc1)Nc1ccc(C(=O)O)cc1	/	8.9*	10.9	/
Cc1ccc(CONC(=O)/N=C/N(C)C)cc1	-2.9	2.3	8.3	-49.2
O=c1c2cc(N3CCOCC3)ccc2[nH]c(=S)n1Cc1ccccc1Cl	/	8.5*	19.1	/
CCOC1(OCC)C(c2ccc(Cl)cc2)C(C#N)(C#N)C1(OCC)OCC (centres undefined)	-3.6	7.3	65.1*	-17.4
CCc1cccc(CC)c1NC(=O)COC(=O)CC1c2ccccc2CCN1S(=O)(=O)c1ccccc1 (centres undefined)	0.0	4.2	-10.9	-30.3
c1ccc(CNc2nc(-c3cccs3)nc3ccccc23)cc1	-9.5	1.6	70.9*	-17.4
C/C(=N\NC(=O)c1ccccc1O)c1ccc(Br)s1	0.3	3.8	65.9*	-29.0
COc1ccc(N2CCN(c3oc(COc4ccccc4)nc3C#N)CC2)cc1	-3.5	10.3*	8.0	-21.5
Cc1ccc(S(=O)(=O)N(CC(=O)NCCC2=CCCCC2)Cc2ccccc2F)cc1	18.6	7.7	61.3*	-32.3
Nn1cnnc1N/N=C/c1cc(Br)cc(Br)c1O	2.4	9.6*	-1.5	-1.1
Cn1nnnc1SCc1nnc(-c2ccccc2Br)o1	-8.2	1.9	2.5	-41.7
CC(=O)Nc1ccc(NC(=O)c2ccc(NS(=O)(=O)c3cc(C(C)(C)C)cc(C)c3C)cc2)cc1	2.7	10.3*	6.7	-41.6
N/C(=N\OC(=O)COc1ccc2ccccc2c1)c1cccnc1	-8.3	5.0	5.3	-19.4
CNc1ccc(/C=C/C(=O)c2ccc3c(c2)OCCO3)cc1[N+](=O)[O-]	-2.3	9.0*	16.2	-42.1
C=CCn1c(SCC(=O)Nc2ccc(C(=O)OC(C)C)cc2)nnc1-c1cccs1	-9.0	8.7*	15.0	-6.2
Cc1cc(C)cc(OCC(=O)OCC(=O)c2ccc3c(c2)NC(=O)CO3)c1	-10.2	5.9	70.4*	-34.8
Cc1sc(NC(=O)c2ccccc2)c(C(=O)NCCN(C)C)c1C	-22.6	-0.3	2.8	4.8
Cc1ccc(-n2c3nc(=O)[nH]c(=O)c-3cc3cc([N+](=O)[O-])ccc32)cc1C	-6.6	9.4*	8.8	-24.5
SMILES	Yeast lifespan up	RAM network inh	WT yeast gro inh	Yeast growth inh
COc1ccc(S(=O)(=O)N(C)CC(=O)Nc2cccc(C(C)=O)c2)cc1Cl	-6.9	-0.9	2.3	-2.4
CC1=NN(c2ccccc2)C(=O)/C1=C/c1cc2cc(C)ccc2nc1N1CCCCC1	1.1	1.4	71.1*	-11.9
CC(Sc1nc2ccccc2s1)C(=O)c1c(N)n(C)c(=O)n(C)c1=O (centres undefined)	/	1.8	-10.7	/
Clc1ccc(N=c2ssnc2Cl)nc1	/	-1.2	68.5*	/
Cc1cc2cc(CNS(=O)(=O)c3ccc4ccccc4c3)ccc2n1C	-4.3	3.8	-13.2	-12.6
O=C(Nc1ccc2snnc2c1)Nc1cccc2ccccc12	-7.2	3.0	89.3*	-8.6
Cc1cccc(NC(=O)Cn2cnc3c(oc4nc5c(cc43)COC(C)(C)C5)c2=O)c1	-4.2	8.5*	-9.8	-7.7
COCCN(C(=O)CNC(=O)c1ccco1)C(C(=O)NC1CCCCC1)c1cccs1 (centres undefined)	/	-1.9	-15.4	-11.1
CCCC/C(O)=C1\C(=O)CC(C)(C)CC1=NCCCCCC(=O)O	/	1.7	-6.3	/
Cc1ccc(C(=O)C2CCN(CC(=O)N3CCN(c4ccc(F)cc4)CC3)CC2)cc1	/	2.6	11.2	/
COc1ccc2c(c1OC)C(=O)OC2Nn1cncn1 (centres undefined)	50.7*	1.2	-21.1	-56.5
COc1ccc(C2C(C#N)=C(SC)NC3=C2C(=O)CC(C)(C)C3)cc1 (centres undefined)	1.9	3.0	78.6*	-22.6

Assay outcomes: PubChem, SRMLSC
